This note sets out measurements from ChEMBL document CHEMBL3352791, “Thioaryl naphthylmethanone oxime ether analogs as novel anticancer agents” (J Med Chem, 2014).

SMILES strings stand for the structures. Calls of active or inactive are those of the source. No cut-off for these calls is given here.

Assay [1] concerns MDA-MB-231. Description: Cell cycle arrest in human […] cells assessed as accumulation at G1 phase at 5 uM by propidium iodide staining by FACS analysis (reference value: 63.74%). The format is functional. On the technique in general: A flow cytometer gives signals particle by particle.
Assay [2] concerns MCF7. The experiment in a line: Cell cycle arrest in human […] cells assessed as accumulation at subG1 phase at 5 uM by propidium iodide staining by FACS analysis (reference value: 0.1%). In kind it is functional.
Assay [3] relates to MCF7. Description: Cell cycle arrest in human […] cells assessed as accumulation at G1 phase at 7.5 uM by propidium iodide staining by FACS analysis (reference value: 62.88%). The format is functional.
For assay [4], the system named is MCF7. Description: Cell cycle arrest in human […] cells assessed as accumulation at G2 phase at 5 uM by propidium iodide staining by FACS analysis (reference value: 10.96%). In kind it is functional.
Assay [5] concerns MDA-MB-231. The experiment in a line: Antiproliferative activity against human ER-positive MDA-MB-231 cells after 24 hrs by MTT assay. The format is functional, cell-based. Conditions: mda-mb-231. (Tetrazolium assays rely on reduction of a dye to a coloured formazan, in cell work by metabolically active cells.)
For assay [6], the target named is Angiopoietin-1 receptor (Homo sapiens) (UniProt Q02763). Description: Inhibition of Tie2 (unknown origin) at 10 uM. The gist of the method: (§1)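 Cell-free kinase profiling was run as a standard 33P-ATP-based in vitro kinase assay.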
In assay [7] the test system is MDA-MB-231. The experiment in a line: Induction of apoptosis in human […] MDA-MB-231 cells assessed as increase in Bax to Bcl2 ratio at 5 uM after 24 hrs by immunoblotting analysis. In kind it is functional, cell-based. Background: A western blot detects proteins with antibodies after separation by electrophoresis.
Assay [8] deals with T1, Signal transducer and activator of transcription 1-alpha/beta (Homo sapiens) (UniProt P42224).
T1 sequence (whole entry): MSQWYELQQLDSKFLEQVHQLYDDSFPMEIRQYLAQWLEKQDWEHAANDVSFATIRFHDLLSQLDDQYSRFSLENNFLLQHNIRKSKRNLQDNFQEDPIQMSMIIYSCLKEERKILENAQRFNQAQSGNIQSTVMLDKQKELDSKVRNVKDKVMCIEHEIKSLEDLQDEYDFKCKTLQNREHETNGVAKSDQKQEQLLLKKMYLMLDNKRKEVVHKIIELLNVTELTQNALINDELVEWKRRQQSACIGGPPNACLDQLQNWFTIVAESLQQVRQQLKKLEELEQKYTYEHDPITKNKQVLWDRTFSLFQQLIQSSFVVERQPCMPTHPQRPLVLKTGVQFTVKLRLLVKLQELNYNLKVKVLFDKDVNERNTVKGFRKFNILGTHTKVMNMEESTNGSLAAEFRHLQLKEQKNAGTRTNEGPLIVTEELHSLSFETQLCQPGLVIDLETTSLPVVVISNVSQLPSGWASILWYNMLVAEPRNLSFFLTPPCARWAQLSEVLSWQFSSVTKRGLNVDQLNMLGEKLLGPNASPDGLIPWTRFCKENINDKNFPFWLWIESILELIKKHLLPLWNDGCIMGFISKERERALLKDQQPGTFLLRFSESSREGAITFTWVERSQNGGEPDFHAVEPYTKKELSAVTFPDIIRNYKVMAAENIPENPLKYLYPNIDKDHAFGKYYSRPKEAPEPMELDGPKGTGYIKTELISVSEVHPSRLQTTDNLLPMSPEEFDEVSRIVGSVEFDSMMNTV
The experiment in a line: Inhibition of basal level STAT1 phosphorylation in human MCF7 cells at 1 uM by ELISA. In kind it is cell-based.

Assay [9] relates to Mast/stem cell growth factor receptor Kit (Homo sapiens), P10721 [D816H]. The experiment in a line: Inhibition of cKit D816H mutant (unknown origin) at 10 uM. An outline of the steps:
as §1

Assay [10] has as its system MDA-MB-231. Description: Cytotoxicity against human MDA-MB-231 cells assessed as cell viability at 5 uM by MTT assay in presence of 100 ng/ml cholera toxin for 16 hrs. The format is functional, cell-based.
Assay [11] has as its system MDA-MB-231. Description: Antiinvasion activity in human MDA-MB-231 cells assessed as inhibition of EGF-induced cell invaded to matrigel coated invasion chamber at 1 uM after 24 hrs by Transwell invasion assay. The format is functional, cell-based. The gist of the method: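 Transwell matrigel invasion (8 µm pore): cells at 1x10^5 cells/mL in 2% FBS medium in upper chamber; lower chamber medium with 1µM compound and EGF 100ng/ml; 24 h. Invaded cells on filter underside fixed, crystal-violet stained, counted in six random fields at 20×, dye dissolved in 0.1% SDS read at 540nm; triplicate chambers.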

In assay [12] the test system is MCF7. The experiment in a line: Antiproliferative activity against human […] cells at 2.5 to 7.5 uM by annexin V-FITC/propidium iodide staining-based flow cytometric analysis. The format is functional, cell-based.
Assay [13] has as its system MDA-MB-231. Description: Induction of cAMP level in human MDA-MB-231 cells at 0.1 to 25 uM. The format is functional, cell-based. The gist of the method: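 MDA-MB-231 cells serum-starved for 4 h, treated with 500μM IBMX for 30 min, then exposed to compound for a further 30 min. Cellular cAMP read by HTRF kit.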
The subject of assay [14] is MDA-MB-231. Description: Inhibition of basal cell migration in human MDA-MB-231 cells assessed as […] at 1 uM after 24 hrs by wound healing assay. In kind it is functional, cell-based.
Assay [15] concerns the target Epidermal growth factor receptor (Homo sapiens) (UniProt P00533). Description: Inhibition of EGF-induced EGFR phosphorylation at Tyr1045 in human MDA-MB-231 cells at 1 uM by ELISA. The format is cell-based.
For assay [16], the system named is MDA-MB-231. The experiment in a line: Effect on intracellular calcium level in human MDA-MB-231 cells at 1 to 25 uM by flow cytometry. In kind it is functional, cell-based. The gist of the method:
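Trypsinized cells washed in PBS (pH 7.4), loaded with Fluo-4AM 45 min in HBSS, washed and resuspended in calcium-free HBSS; baseline fluorescence read 2 min by flow cytometry, then 7 min after compound addition.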

Assay [17] deals with MDA-MB-231. The experiment in a line: Inhibition of INS expression in human MDA-MB-231 cells at 5 uM by ELISA. In kind it is functional, cell-based.
Assay [18] concerns MCF7. Description: Cytotoxicity against human […] cells assessed as cell viability at 5 uM by MTT assay in presence of z-IETD-FMK caspase-8 inhibitor. In kind it is functional, cell-based. The gist of the method: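 Cells seeded 1×10^4/well in DMEM with 10% FBS, adhered overnight, serum-starved 4 h; pre-incubated 2 h with Z-IETD-FMK or Z-LEHD-FMK (10µM each), then 5μM compound for a further 24 h; viability by MTT.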

For assay [19], the system named is MCF7. Description: Induction of apoptosis in human […] cells assessed as loss of mitochondrial membrane potential at 5 uM after 24 hrs by JC-1 staining based flow cytometry. The format is functional, cell-based. An outline of the steps: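 Cells given 5μM compound for 24 h, trypsinized, stained with JC-1 (1μg/ml) in medium 15 min at 37°C, PBS-washed, analysed by flow cytometry on FL1 and FL2 channels.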

Assay [20] addresses Phosphodiesterase 6 (Homo sapiens) (UniProt Q13956+P18545+P35913+O43924+P16499+P51160). The experiment in a line: Inhibition of PDE6AB (unknown origin) activity at 1 to 10 uM. In kind it is protein assay. An outline of the steps: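 PDE6AB activity was measured by radiometric assay, a modification of the Thompson and Appleman two-step method. Sildenafil 1µM served as reference standard.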

In assay [21] the test system is MDA-MB-231. The experiment in a line: Inhibition of MMP9 expression in human MDA-MB-231 cells at 1 uM after 24 hrs by qPCR analysis. In kind it is functional, cell-based. An outline of the steps:
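MDA-MB-231 cells treated at 1µM. Transcript levels measured by qPCR with GAPDH as internal control.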

For the next assay, the system named is DLD-1. Description: Antitumor activity against human DLD1 cells assessed as reduction in CD133 positive in colon cancer stem cells after 24 hrs by flow cytometry. In kind it is functional, cell-based.

Epidermal growth factor receptor (Homo sapiens), sequence (P00533 whole entry): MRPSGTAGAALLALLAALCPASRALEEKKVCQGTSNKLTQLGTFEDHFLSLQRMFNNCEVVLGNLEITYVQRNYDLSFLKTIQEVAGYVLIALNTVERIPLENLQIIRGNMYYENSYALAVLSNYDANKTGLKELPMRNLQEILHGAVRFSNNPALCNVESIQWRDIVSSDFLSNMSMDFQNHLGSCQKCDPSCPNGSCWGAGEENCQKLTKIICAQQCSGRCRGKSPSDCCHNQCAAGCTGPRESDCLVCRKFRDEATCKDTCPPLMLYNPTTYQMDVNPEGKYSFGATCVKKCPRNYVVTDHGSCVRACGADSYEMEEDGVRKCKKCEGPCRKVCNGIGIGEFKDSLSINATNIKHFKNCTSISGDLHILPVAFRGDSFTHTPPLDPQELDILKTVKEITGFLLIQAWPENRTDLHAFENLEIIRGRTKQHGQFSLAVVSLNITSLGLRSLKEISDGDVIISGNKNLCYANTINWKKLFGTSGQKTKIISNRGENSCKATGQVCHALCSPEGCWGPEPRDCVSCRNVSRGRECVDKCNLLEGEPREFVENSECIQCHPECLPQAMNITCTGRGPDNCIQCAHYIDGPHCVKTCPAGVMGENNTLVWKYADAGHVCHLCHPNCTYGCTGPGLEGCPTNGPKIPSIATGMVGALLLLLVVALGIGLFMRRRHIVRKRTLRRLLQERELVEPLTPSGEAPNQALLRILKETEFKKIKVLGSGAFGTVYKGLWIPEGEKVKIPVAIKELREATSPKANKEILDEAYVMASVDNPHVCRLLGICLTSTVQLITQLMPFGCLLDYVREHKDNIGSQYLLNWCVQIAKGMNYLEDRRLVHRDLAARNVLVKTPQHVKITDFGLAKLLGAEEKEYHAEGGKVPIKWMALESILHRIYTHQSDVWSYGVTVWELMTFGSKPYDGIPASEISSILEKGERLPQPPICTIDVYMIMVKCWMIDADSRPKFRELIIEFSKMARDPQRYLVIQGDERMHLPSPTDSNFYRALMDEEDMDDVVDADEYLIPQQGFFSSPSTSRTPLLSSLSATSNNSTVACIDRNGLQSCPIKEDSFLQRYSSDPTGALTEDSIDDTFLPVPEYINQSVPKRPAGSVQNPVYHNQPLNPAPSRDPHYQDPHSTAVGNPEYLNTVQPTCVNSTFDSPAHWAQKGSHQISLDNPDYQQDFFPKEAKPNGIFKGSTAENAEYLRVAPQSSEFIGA
Angiopoietin-1 receptor (Homo sapiens), sequence (Q02763 whole entry): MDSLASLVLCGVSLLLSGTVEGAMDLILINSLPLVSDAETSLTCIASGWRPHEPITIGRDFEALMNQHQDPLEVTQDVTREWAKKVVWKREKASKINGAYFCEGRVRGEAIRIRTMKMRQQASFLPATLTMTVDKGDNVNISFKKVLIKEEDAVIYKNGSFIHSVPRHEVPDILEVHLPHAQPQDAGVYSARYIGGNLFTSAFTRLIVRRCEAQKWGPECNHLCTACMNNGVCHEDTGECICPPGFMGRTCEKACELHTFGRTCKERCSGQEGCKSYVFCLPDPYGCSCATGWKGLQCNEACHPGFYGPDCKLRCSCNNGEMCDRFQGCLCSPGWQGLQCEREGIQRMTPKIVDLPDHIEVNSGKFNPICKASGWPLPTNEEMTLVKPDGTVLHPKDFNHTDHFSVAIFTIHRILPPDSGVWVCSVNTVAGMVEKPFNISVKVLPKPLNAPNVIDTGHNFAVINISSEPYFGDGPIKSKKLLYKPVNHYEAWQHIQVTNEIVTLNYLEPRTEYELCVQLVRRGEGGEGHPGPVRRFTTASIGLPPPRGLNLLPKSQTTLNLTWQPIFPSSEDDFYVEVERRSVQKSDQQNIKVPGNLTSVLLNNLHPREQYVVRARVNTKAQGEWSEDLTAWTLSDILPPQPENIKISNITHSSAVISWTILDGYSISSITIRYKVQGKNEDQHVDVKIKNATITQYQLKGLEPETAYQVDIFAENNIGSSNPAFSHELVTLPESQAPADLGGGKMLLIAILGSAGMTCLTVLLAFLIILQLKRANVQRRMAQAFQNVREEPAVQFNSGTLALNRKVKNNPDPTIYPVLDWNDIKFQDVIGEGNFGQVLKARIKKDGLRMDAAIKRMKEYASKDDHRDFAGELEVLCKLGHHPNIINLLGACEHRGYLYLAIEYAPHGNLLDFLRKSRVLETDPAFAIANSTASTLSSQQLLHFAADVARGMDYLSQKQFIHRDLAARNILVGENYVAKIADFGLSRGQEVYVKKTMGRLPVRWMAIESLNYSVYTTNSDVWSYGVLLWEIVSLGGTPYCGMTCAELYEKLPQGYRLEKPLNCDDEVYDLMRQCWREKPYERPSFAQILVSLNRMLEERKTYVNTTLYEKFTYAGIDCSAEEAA
Mast/stem cell growth factor receptor Kit (Homo sapiens), P10721 [D816H], sequence (P10721 whole entry D816H): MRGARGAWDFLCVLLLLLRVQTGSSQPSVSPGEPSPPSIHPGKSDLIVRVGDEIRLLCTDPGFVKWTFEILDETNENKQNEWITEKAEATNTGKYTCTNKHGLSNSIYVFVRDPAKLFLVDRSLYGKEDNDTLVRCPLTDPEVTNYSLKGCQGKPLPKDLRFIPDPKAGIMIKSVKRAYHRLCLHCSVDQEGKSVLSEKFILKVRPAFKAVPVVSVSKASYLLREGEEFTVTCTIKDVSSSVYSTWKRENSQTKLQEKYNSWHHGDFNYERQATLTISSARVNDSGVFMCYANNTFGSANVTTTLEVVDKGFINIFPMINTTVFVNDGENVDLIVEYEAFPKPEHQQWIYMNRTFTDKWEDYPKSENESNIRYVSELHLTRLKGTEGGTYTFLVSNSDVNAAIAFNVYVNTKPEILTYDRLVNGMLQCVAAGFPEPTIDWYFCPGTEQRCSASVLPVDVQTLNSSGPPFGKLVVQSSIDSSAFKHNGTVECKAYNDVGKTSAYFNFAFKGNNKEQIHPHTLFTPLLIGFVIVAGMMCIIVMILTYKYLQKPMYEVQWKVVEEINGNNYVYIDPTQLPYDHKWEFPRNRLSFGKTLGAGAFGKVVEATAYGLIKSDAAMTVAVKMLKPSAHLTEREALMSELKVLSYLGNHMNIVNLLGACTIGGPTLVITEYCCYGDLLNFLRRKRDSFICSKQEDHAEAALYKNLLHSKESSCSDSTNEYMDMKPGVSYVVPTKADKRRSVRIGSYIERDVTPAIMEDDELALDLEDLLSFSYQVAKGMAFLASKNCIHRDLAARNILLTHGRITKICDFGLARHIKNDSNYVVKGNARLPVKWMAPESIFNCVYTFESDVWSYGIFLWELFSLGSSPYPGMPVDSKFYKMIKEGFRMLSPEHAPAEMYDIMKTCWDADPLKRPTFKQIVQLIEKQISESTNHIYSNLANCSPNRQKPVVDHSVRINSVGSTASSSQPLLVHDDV

As for `CCN(CC)CCO/N=C(\c1ccc(SC)cc1)c1cccc2ccccc12.O=C(O)C(=O)O`, the Activity with MDA-MB-231 [1] turned out to be 88%; with MCF7 [2] it was 0.9%; with MCF7 [3], 85.99%; in the assay on MCF7 [4], 11.48%. Besides, the EC50 (in general, the concentration giving half of the maximal effect) with MDA-MB-231 [5] amounted to 7.2 µM.

`CCN(CC)CCO/N=C(\c1ccc(SC)cc1)c1cccc2ccccc12`: the inhibition result (in [6]; in assay [8]; in assay [9]; with MDA-MB-231 [17]; in [20]) was “inactive” throughout. Moreover, the result in the assay with MDA-MB-231 [7], in the assay on MCF7 [12], with MDA-MB-231 [13] and in the assay with MCF7 [19] was Active. Moreover, the inhibition entry (with MDA-MB-231 [10]; in the assay on MDA-MB-231 [11]; in the assay with MDA-MB-231 [14]; in [15]; in the assay on MDA-MB-231 [21]; in the assay on DLD-1) was “Active” each time. Moreover, the result in the assay on MDA-MB-231 [16] and with MCF7 [18] was inactive.
